Data published in ChEMBL document CHEMBL3526048, “In vitro metabolism of rivoglitazone, a novel peroxisome proliferator-activated receptor γ agonist, in rat, monkey, and human liver microsomes and freshly isolated hepatocytes” (Drug Metab Dispos, 2011).

Columns and labels:
[1] = target: T1, Cytochrome P450 1A2 (Homo sapiens, UniProt P05177); experiment: Activity of human CYP1A2 expressed in microsomes isolated from baculovirus infected insect cell assessed as enzyme-mediated 3-(4-((6-methoxy-1-methyl-1H-benzo[d]imidazol-2-yl)methoxy)phenyl)-2-(methylsulfinyl)propanamide formation at 20 uM after 2 hrs by radio-HPLC/LC-MS/MS analysis in presence of NADPH-generating system/SAM; format: ADME
T1 sequence (P05177 whole entry): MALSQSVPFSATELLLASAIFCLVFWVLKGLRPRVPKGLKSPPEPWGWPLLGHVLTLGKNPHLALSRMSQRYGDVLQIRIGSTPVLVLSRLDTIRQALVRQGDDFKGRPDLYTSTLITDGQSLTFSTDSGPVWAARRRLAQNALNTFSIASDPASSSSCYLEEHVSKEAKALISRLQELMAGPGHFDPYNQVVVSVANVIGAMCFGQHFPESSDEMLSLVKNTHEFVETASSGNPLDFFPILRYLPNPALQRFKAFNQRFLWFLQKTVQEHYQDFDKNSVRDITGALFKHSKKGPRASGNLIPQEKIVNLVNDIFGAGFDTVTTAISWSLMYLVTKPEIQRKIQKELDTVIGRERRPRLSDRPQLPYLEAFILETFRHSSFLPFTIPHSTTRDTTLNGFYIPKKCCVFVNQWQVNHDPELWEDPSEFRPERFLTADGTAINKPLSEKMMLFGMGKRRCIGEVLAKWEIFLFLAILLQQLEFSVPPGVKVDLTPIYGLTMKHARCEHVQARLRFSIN

[2] = target: T2, Cytochrome P450 3A4 (Homo sapiens, UniProt P08684); experiment: (§1) Activity of human CYP3A4 expressed in microsomes isolated from baculovirus infected insect cell assessed as enzyme-mediated 5-(4-((6-methoxy-1H-benzo[d]imidazol-2-yl)methoxy)benzyl)thiazolidine-2,4-dione formation at 20 uM after 2 hrs by radio-HPLC/LC-MS/MS analysis in presence of NADPH-generating system and NADPH-generating system/SAM; format: ADME
[3] = system: Liver microsome; experiment: Drug metabolism in Sprague-Dawley rat liver microsomes assessed as formation of 2-mercapto-3-(4-((6-methoxy-1-methyl-1H-benzo[d]imidazol-2-yl)methoxy)phenyl)propanamide at 20 uM after 2 hrs by radio-HPLC/LC-MS/MS analysis in presence of NADPH-generating system and NADPH-generating system/SAM; format: ADME
[4] = Drug metabolism in rat hepatocytes assessed as formation of 2-((4-((2,4-dioxothiazolidin-5-yl)methyl)phenoxy)methyl)-1-methyl-1H-benzo[d]imidazol-6-yl hydrogen sulfate at 30 uM after 3 hrs by radio-HPLC/LC-MS/MS analysis; format: ADME, cell-based, Hepatocyte
[5] = target: Cytochrome P450 2C19 (Homo sapiens, UniProt P33261); experiment: Activity of human CYP2C19 expressed in microsomes isolated from baculovirus infected insect cell assessed as enzyme-mediated 2-((4-((2,4-dioxothiazolidin-5-yl)methyl)phenoxy)methyl)-1-methyl-1H-benzo[d]imidazol-6-yl hydrogen sulfate formation at 20 uM after 2 hrs by radio-HPLC/LC-MS/MS analysis; format: ADME
Method in brief: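 Baculovirus/insect-cell microsomes expressing single human CYPs, 1 mg/ml protein, with 50 mM potassium phosphate (pH 7.4) or 100 mM Tris-HCl (pH 7.5). NADPH-generating system: 2 mM NADP⁺, 20 mM glucose 6-phosphate, 2 units/ml G6PDH, 10 mM MgCl₂. [¹⁴C]rivoglitazone at 20 μM, 2 h at 37°C with shaking. Control used insect-cell control supersomes. Stopped with acetonitrile; supernatant concentrated under nitrogen; metabolites analysed by radio-HPLC, LC-MS and LC-MS/MS.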

[6] = target: T3, Cytochrome P450 2C8 (Homo sapiens, UniProt P10632); experiment: Activity of human CYP2C8 expressed in microsomes isolated from baculovirus infected insect cell assessed as enzyme-mediated (2S,3S,4S,5R,6R)-3,4,5-trihydroxy-6-(5-(4-((6-methoxy-1-methyl-1H-benzo[d]imidazol-2-yl)methoxy)benzyl)-2,4-dioxothiazolidin-3-yl)tetrahydro-2H-pyran-2-carboxylic acid formation at 20 uM after 2 hrs by radio-HPLC/LC-MS/MS analysis in presence of UDPGA and UDPGA/SAM; format: ADME
T3 sequence (P10632 whole entry): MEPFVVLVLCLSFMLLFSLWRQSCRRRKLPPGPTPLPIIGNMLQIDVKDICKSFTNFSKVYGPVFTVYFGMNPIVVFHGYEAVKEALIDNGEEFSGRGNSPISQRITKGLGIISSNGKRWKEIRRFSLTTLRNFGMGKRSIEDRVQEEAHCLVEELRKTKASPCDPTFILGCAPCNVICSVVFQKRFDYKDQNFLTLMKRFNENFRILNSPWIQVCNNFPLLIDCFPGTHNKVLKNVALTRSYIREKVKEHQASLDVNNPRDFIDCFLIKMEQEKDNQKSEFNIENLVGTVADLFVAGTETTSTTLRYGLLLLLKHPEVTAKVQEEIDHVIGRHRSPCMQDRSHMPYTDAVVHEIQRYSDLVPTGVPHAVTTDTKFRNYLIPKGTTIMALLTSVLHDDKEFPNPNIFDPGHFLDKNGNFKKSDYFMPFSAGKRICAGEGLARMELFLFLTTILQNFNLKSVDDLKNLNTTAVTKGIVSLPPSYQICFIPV

[7] = target: T2, Cytochrome P450 3A4; experiment: as §1, with “2-hydroxy-3-(4-((6-methoxy-1-methyl-1H-benzo[d]imidazol-2-yl)methoxy)phenyl)propanamide” for “5-(4-((6-methoxy-1H-benzo[d]imidazol-2-yl)methoxy)benzyl)thiazolidine-2,4-dione”; format: ADME
[8] = Drug metabolism in human hepatocytes assessed as formation of 5-(4-((6-hydroxy-1-methyl-1H-benzo[d]imidazol-2-yl)methoxy)benzyl)thiazolidine-2,4-dione at 30 uM after 3 hrs by radio-HPLC/LC-MS/MS analysis in presence of NADPH-generating system and NADPH-generating system/SAM; format: ADME, cell-based, Hepatocyte
[9] = Drug metabolism in monkey hepatocytes assessed as formation of (2S,3S,4S,5R,6R)-6-((1-carboxy-2-(4-((6-methoxy-1-methyl-1H-benzo[d]imidazol-2-yl)methoxy)phenyl)ethylthio)carbonylamino)-3,4,5-trihydroxytetrahydro-2H-pyran-2-carboxylic acid at 30 uM after 3 hrs by radio-HPLC/LC-MS/MS analysis in presence of UDPGA and UDPGA/SAM; conditions: cynomolgus monkey
[10] = target: T4, UDP-glucuronosyltransferase 1A3 (Homo sapiens, UniProt P35503); experiment: Activity of human UGT1A3 expressed in microsomes isolated from baculovirus infected insect cell assessed as enzyme-mediated 2-hydroxy-3-(4-((6-methoxy-1-methyl-1H-benzo[d]imidazol-2-yl)methoxy)phenyl)propanamide formation at 20 uM after 4 hrs by radio-HPLC/LC-MS/MS analysis in presence of NADPH-generating system and NADPH-generating system/SAM in presence of UDPGA and UDPGA/SAM; format: ADME
T4 sequence (P35503 whole entry): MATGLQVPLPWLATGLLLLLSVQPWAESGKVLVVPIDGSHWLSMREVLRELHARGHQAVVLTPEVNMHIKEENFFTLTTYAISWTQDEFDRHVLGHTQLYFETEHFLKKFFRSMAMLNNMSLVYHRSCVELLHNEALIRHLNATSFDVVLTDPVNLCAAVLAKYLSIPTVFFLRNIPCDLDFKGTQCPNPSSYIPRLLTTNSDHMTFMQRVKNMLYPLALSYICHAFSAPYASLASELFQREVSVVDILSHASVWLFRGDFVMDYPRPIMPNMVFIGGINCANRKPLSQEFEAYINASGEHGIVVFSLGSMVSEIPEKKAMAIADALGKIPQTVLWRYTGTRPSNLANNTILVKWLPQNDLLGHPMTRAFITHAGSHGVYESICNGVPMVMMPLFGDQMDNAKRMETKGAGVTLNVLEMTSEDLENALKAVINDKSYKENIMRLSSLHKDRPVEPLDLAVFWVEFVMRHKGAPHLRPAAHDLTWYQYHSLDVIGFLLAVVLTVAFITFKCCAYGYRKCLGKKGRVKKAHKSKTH

T2 sequence (P08684 whole entry): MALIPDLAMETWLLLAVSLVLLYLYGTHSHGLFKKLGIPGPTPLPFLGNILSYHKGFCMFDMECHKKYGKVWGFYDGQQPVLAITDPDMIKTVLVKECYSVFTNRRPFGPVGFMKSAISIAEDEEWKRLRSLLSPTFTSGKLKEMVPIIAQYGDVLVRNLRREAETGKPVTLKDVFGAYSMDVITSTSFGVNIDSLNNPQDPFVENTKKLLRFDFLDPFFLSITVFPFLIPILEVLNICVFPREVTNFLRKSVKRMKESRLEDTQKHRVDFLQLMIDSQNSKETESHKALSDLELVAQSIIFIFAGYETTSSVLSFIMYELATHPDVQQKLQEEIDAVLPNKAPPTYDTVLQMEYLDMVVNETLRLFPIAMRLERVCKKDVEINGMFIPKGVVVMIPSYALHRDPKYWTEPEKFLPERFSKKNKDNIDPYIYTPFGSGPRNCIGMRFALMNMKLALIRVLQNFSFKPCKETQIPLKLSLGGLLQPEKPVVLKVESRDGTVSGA
Sequence of Cytochrome P450 2C19 (P33261 whole entry): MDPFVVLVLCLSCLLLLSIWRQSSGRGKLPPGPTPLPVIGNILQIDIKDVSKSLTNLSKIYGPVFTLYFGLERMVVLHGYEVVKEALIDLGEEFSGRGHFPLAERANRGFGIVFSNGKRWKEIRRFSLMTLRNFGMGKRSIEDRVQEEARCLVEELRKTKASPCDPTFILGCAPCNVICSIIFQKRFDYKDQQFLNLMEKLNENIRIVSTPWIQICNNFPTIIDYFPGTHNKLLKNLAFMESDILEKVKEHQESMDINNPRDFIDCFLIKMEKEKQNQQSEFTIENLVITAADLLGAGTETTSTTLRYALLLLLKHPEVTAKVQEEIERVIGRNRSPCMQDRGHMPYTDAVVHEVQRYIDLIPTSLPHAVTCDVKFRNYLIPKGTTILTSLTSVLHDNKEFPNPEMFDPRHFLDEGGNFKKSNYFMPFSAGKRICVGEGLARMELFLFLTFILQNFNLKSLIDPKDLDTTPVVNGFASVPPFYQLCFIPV

Drug metabolism [1]: metabolite_not_detected
Drug metabolism [2]: metabolite_detected
Drug metabolism [3]: metabolite_detected
Drug metabolism [4]: metabolite_detected
Drug metabolism [5]: metabolite_not_detected
Drug metabolism [6]: metabolite_not_detected
Drug metabolism [7]: metabolite_detected
Drug metabolism [8]: metabolite_detected
Drug metabolism [9]: metabolite_detected
Drug metabolism [10]: metabolite_not_detected
Compound: COc1ccc2nc(COc3ccc(C[14CH]4SC(=O)NC4=O)cc3)n(C)c2c1.Cl (racemic)
